Results pooled from the literature.
Lines come from different studies, so protocols differ.
Organism: Escherichia coli
Read-out: microbial growth

SMILES | test | system | setting | MIC
O=C1NN=C(N=Cc2ccc(O)cc2O)C1=NNn1c(-c2ccccc2)nc2ccccc2c1=O | broth dilution | – | 24 h | 53.5 µM
N=C(N)c1ccc(OCCC(CCOc2ccc(C(=N)N)cc2)c2ccccc2)cc1 (centres unmarked) | – | BW25113 | – | > 200 µg/mL
O=C(Cc1cc(O)c(O)c(O)c1)NCCCCCCCC[P+](c1ccccc1)(c1ccccc1)c1ccccc1.[Br-] | broth dilution | ATCC25922 | 18 h | > 32 µg/mL
O=C(O)c1cn(C2CC2)c2cc(N3CCNCC3)c(F)cc2c1=O | broth dilution | ATCC10536 | 18 h | ≤ 1 µg/mL
C[C@H](CCC(=O)NCCCNCCCCNCCCN)[C@H]1CC[C@H]2[C@@H]3CC[C@@H]4C[C@H](O)CC[C@]4(C)[C@H]3CC[C@]12C | broth dilution | MG1655 | 20 h | 128 µg/mL
C/C(O)=C1\C(=O)C(CC(C)C)N(C(=O)CCCCCc2ccccc2)C1=O (centres unmarked) | – | K12, K12 | – | > 200 µg/mL
Cc1ccc2nc(-c3ccc(Cl)c(Cl)c3)n(Cc3ccccc3)c2c1 | broth dilution | ATCC25922 | – | 32 µg/mL
O=C(Nc1ncc([N+](=O)[O-])s1)c1cc2ccccc2s1 | – | – | – | < 50 µM
CC1=NN(CNc2ccc(C(=O)O)cc2)C(=O)C1=NNn1c(-c2ccccc2)nc2ccccc2c1=O | broth dilution | – | 24 h | 50.5 µM
Cc1ccc2nc(-c3cccnc3)[nH]c2c1 | broth dilution | ATCC25922 | – | 128 µg/mL
COc1c(C)c(OC(C)=O)c(C)c(OC(C)=O)c1C(=O)/C=C/c1ccccc1 | broth dilution | ATCC25922 | – | 5000 µg/mL
COc1cccc(NCc2ccc(Oc3ccccn3)cc2)c1 | – | – | – | > 50 µg/mL
COc1c(C(=O)Nc2ccc(C(=O)O)cc2)ccc2nc(-c3cc(NC(=O)C(CC(N)=O)NC(=O)c4ccc(NC(=O)c5ccc(C#N)cc5)cc4)cn3C)[nH]c12 (centres unmarked) | – | DSM1116 | – | > 64 µg/mL
CCCCCCCCCC(=O)Oc1c(C)c(O)c(C(=O)/C=C/c2ccccc2)c(OC)c1C | broth dilution | ATCC25922 | – | 5000 µg/mL
Cc1c(CN(C)C(=O)/C=C/c2cnc3c(c2)CC(CCN)C(=O)N3)oc2ccccc12.Cl (centres unmarked) | broth dilution | BAA2469 | clinical isolate | 2 µg/mL
N=C(N)c1ccc(OCCCCCCCCCOc2ccc(C(=N)N)cc2)cc1 | broth dilution | BW25113 | – | > 25 µg/mL
C[C@H]1COc2c(N3CCN(C)CC3)c(F)cc3c(=O)c(C(=O)O)cn1c23 | agar dilution | ATCC25 | – | ≤ 0.03 µg/mL
N=C(N)c1ccc(OCc2cccc(COc3ccc(C(=N)N)cc3)c2)cc1 | – | BW25113 | – | > 200 µg/mL
CCCCCCC/C=C/C(=O)N1CC(=O)/C(=C(\C)O)C1=O | – | K12, K12 | – | > 200 µg/mL
N=C(N)c1cccc(OCc2ccccc2COc2cccc(C(=N)N)c2)c1 | broth dilution | BW25113 | – | > 200 µg/mL
CC(C)Oc1c(NC(=O)c2ccc(NC(=O)[C@H](CC(N)=O)NC(=O)c3ccc(NC(=O)c4ccccc4[N+](=O)[O-])cc3)cc2)ccc(C(=O)Nc2ccc(C(=O)O)cc2)c1O | – | DSM1116 | – | 8 µg/mL
C=CCn1c(-c2ccc([N+](=O)[O-])cc2)nc2ccccc21 | broth dilution | ATCC25922 | – | 64 µg/mL
N=C(N)c1ccc(OCc2ccc(COc3ccc(C(=N)N)cc3)cc2)cc1 | – | BW25113 | 20 h | > 200 µg/mL
CC(C)Oc1c(NC(=O)c2ccc(NC(=O)[C@H](CC(N)=O)NC(=O)c3ccc(NC(=O)c4cc(C#N)cn4C)cc3)cc2)ccc(C(=O)Nc2ccc(C(=O)O)cc2)c1O | – | DSM1116 | – | ≤ 0.03 µg/mL
O=C(CCCCCC[P+](c1ccccc1)(c1ccccc1)c1ccccc1)Nc1cc(O)c(O)c(O)c1.[Br-] | broth dilution | ATCC25922 | 18 h | > 32 µg/mL
Cn1c(SCc2ccc(Cl)cc2)nnc1-c1cncc(C#Cc2ccccc2)c1 | – | – | – | ≥ 20 µg/mL
COc1c(C)c(OCc2ccccc2)c(C)c(O)c1C(=O)/C=C/c1ccccc1 | broth dilution | ATCC25922 | – | 5000 µg/mL

SMILES | test | system | setting | MIC
CCCCCCC/C=C/C(=O)N1C(=O)/C(=C(\O)c2ccccc2)C(=O)C1CC(C)C (centres unmarked) | – | K12, K12 | – | > 200 µg/mL
Cc1ccc(C)n1-c1ccc(-c2nnc(-c3ccc(Br)cc3)[nH]2)cc1 | broth dilution | ATCC10536 | 18 h | 125 µg/mL
N=C(N)c1cccc(OCCCCCOc2cccc(C(=N)N)c2)c1 | – | BW25113 | – | > 200 µg/mL
CC(C)Oc1c(NC(=O)c2ccc(NC(=O)[C@H](CC(N)=O)NC(=O)c3ccc(NC(=O)c4ccc5c(c4)COC5=O)cc3)cc2)ccc(C(=O)Nc2ccc(C(=O)O)cc2)c1O | – | DSM1116 | – | ≤ 0.03 µg/mL
O=C(Nc1ccc2c(c1)OC(F)(F)O2)Nc1ccc(Cl)c(C(F)(F)F)c1 | – | CFT073 | – | > 100 µM
O=c1[nH]cc(F)c(=O)[nH]1 | broth dilution | – | 24 h | > 32 µg/mL
Brc1ccc(NCc2ccc(Oc3ccccn3)cc2)cc1 | – | – | – | > 25 µg/mL
Cc1cc(=O)[nH]n1C(=O)c1ccc(-n2c(C)ccc2C)cc1 | broth dilution | ATCC10536 | 18 h | 250 µg/mL
CSc1ccc(-c2nc3ccccc3[nH]2)cc1 | broth dilution | ATCC25922 | – | 64 µg/mL
CC(C)Oc1c(NC(=O)c2ccc(NC(=O)[C@H](CC(N)=O)NC(=O)c3ccc(NC(=O)c4ccc(C#N)cc4)cc3)cc2)ccc(C(=O)Nc2ccc(C(=O)O)cc2)c1O | – | ATCC25922 | – | 0.02 µg/mL
N=C(N)c1ccc(OCc2ccc(Br)cc2COc2ccc(C(=N)N)cc2)cc1 | broth dilution | ATCC25922 | – | > 200 µg/mL
O=[N+]([O-])c1ccc(-c2nc3cc(Cl)ccc3[nH]2)o1 | broth dilution | ATTC25922 | – | 8 µg/mL
CC(C)Oc1c(NC(=O)c2ccc(NC(=O)[C@H](CC(N)=O)NC(=O)c3ccc(NC(=O)c4ccc(NC(N)=O)cc4)cc3)cc2)ccc(C(=O)Nc2ccc(C(=O)O)cc2)c1O | – | DSM1116 | – | 0.5 µg/mL
COc1cccc(-c2nc3ccc(C)cc3[nH]2)c1 | broth dilution | ATCC25922 | – | 128 µg/mL
CCCc1nc(Cl)c2c(c1O)C(=O)C1=C(O)[C@]3(O)C(=O)C(C(N)=O)=C(O)[C@@H](N(C)C)[C@@H]3C[C@@H]1C2.Cl | broth dilution | ATCC25922 | – | 16 µg/mL
CC(C)Oc1c(NC(=O)c2ccc(NC(=O)[C@H](CC(N)=O)NC(=O)c3ccc(NC(=O)c4ccc(C#N)cc4)cc3)cc2)ccc(C(=O)O)c1O | – | DSM1116 | – | > 64 µg/mL
CC1(C)S[C@@H]2[C@H](NC(=O)[C@H](N)c3ccccc3)C(=O)N2[C@H]1C(=O)O | broth dilution | ATCC25922 | – | 4 µg/mL
NC1CCCCc2c1[nH]c1cc(Cl)c(Cl)cc21 (centres unmarked) | broth dilution | ATCC25922 | – | 8 µg/mL
Cc1ccc2nc(-c3ccc(Cl)cc3)[nH]c2c1 | broth dilution | ATCC25922 | – | 256 µg/mL
N=C(N)c1ccc(OCc2cc(Br)cc(COc3ccc(C(=N)N)cc3)c2)cc1 | broth dilution | W3110 | – | 100 µg/mL
Cc1ccc2nc(-c3c4ccccc4cc4ccccc34)[nH]c2c1 | broth dilution | ATCC25922 | – | 128 µg/mL
O=[N+]([O-])c1ccc(O)c2ncccc12 | broth dilution | ATCC25922 | – | 2 µg/mL
CC1=NN(CNC(=O)c2ccccn2)C(=O)C1=NNn1c(-c2ccccc2)nc2ccccc2c1=O | broth dilution | – | 24 h | 52 µM
C/C(=C\c1ccc(O)cc1)C(=O)Nc1ccc(C(=O)N[C@@H](CC(N)=O)C(=O)Nc2ccc(C(=O)Nc3ccc(C(=O)Nc4ccc(C(=O)O)cc4)c(O)c3OC(C)C)cc2)cc1 | – | DSM1116 | – | 0.25 µg/mL
Cc1ccccc1NCc1ccc(Oc2ccccn2)cc1 | – | – | – | > 25 µg/mL
c1ccc2c(-c3nc4ccccc4[nH]3)c3ccccc3cc2c1 | broth dilution | ATCC25922 | – | 64 µg/mL
